Screening data: PubChem, Johns Hopkins Ion Channel Center
Hits are enriched below; roughly 3.7% of the tested compounds scored in any of these assays.
KCNQ1 pot = human KCNQ1 channel potentiation or activation. CHO-K1 KCNQ1, thallium flux FluxOR fluorescence; active compounds read high. B-score at 10 µM. 0.35% of 310,000 active. AID 2648;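 active = fluorescence ratio B-score, a plate-corrected score, at least three library SD, with initial intensity B-score within 5 SD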
Target sequence (P51787 whole entry, looked up): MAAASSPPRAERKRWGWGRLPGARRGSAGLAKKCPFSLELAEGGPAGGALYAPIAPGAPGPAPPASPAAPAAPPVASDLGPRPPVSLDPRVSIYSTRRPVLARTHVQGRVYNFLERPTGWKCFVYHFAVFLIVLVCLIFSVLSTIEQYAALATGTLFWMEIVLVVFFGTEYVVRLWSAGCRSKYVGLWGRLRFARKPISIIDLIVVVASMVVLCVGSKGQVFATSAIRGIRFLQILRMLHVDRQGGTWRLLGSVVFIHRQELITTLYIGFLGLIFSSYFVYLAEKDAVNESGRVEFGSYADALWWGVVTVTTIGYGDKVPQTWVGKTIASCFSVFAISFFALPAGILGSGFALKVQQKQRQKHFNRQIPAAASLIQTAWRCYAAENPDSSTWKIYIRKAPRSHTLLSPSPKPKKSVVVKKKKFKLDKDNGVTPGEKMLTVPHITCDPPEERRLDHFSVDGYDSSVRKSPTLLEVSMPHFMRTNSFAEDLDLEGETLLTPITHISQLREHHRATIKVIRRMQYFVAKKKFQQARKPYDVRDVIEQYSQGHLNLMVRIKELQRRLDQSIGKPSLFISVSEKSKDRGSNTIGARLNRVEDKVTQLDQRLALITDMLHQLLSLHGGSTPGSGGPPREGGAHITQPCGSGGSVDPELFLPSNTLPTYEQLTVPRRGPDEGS
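Doses: Single concentration per compound, DMSO matched to controls | Test system: KCNQ1-transfected CHO-K1 cells | Timing: 90 min dye loading and 20 min compound exposure, both at room temperature | Measured by: Kinetic FluxOR thallium fluorescence, 10-s 1-Hz baseline, 110-s post-stimulus read | Medium: Assay buffer with matched DMSO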
KCNK9 block = blocks the human KCNK9 two-pore domain potassium channel | HEK293 KCNK9, FluxOR thallium flux fluorescence; active compounds read low | AID 488922 | B-score at 10 µM | 1.2% of 310,000 active;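 active = ratio B-score over 3 SD below the library mean, with starting fluorescence within 5 SD of its mean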;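 also: negative B-score means less thallium flux so channel inhibition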
KCNQ1 block = human KCNQ1 channel inhibition; CHO-K1 KCNQ1, FluxOR thallium flux fluorescence; active compounds read high; AID 2642; B-score at 10 µM; P51787; 1.3% of 310,000 active;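 active = compounds whose thallium flux B-score, printed positive for inhibition, exceeds three library SD while starting fluorescence stays within three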;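 also: channel opened by potassium depolarization with thallium stimulus after 20 min compound exposure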
hERG rescue = hERG (human) protection from proarrhythmic block. Q12809. 0.51% of 310,000 active. AID 1511. CHO-hERG, FluxOR thallium flux, dofetilide IC70 present. activation (rescue from dofetilide block), less the hit threshold, % at 10 µM;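 active = activation above the mean of controls blocked by dofetilide plus 5 SD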;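 also: thallium influx through hERG after potassium depolarization seen as dye fluorescence rise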
KCNK3 block = human KCNK3 channel inhibition, primary screen; 0.84% of 340,000 active; AID 602410; O14649; B-score at 10 µM; CHO-KCNK3 thallium flux, FluxOR fluorescence; active compounds read low;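 active = B-score under library mean minus 4 SD, starting fluorescence ratio at most library mean plus 5 SD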;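 also: more negative B-score means stronger inhibition of thallium flux through KCNK3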
Kir21 block = blocks the mouse Kir2.1 inward-rectifier potassium channel; B-score at 10 µM; P35561; AID 1672; HEK293-Kir2.1, FluxOR thallium flux fluorescence; active compounds read low; 0.85% of 310,000 active;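 active = fluorescence ratio B-score at or below minus 3 SD of library scores, with starting-brightness B-score within 2 SD, cut at about -4.2 in these data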;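 also: channel flux triggered by added potassium and thallium sulfate stimulus; B-score of peak minus minimum fluorescence over baseline after thallium stimulus; more negative B-score means stronger Kir2.1 block with less thallium influx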
KCNQ1 inh valid = human KCNQ1 channel inhibition, validation assay. shares compounds with KCNQ1 block. KCNQ1 cell line, FluxOR thallium flux fluorescence. inhibition, % at 10 µM. 93% of 1,600 active. AID 588353;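 active = primary screen active, with duplicate mean exceeding buffer control mean plus 3 SD of buffer wells, cut at about 28% in these data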;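 also: 0% = buffer control ratio and 100% = XE991 inhibitor control ratio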
CHO Tl flux = KCNQ1 inhibitor counter-screen hit in parental CHO cells; 21% of 1,600 active; fluorescence ratio (Tl flux) at 10 µM; shares compounds with KCNQ1 block; AID 588366; parental CHO-K1, FluxOR thallium flux fluorescence ratio; active compounds read low; zero means no signal rise above baseline;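 active = mean of duplicate thallium-flux fluorescence ratios in parental host cells more than 5 SD below the buffer control mean, cut at about 0.38 in these data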;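 also: ratio is peak minus minimum fluorescence divided by baseline fluorescence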
KCNQ1 ephys val = human KCNQ1 inhibition validated by electrophysiology. KCNQ1-CHO cells, automated patch clamp current. 20% of 490 active. shares compounds with KCNQ1 block. calls only at 10 µM;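 active = KCNQ1 current drop exceeding 3 SD of negative control wells, seen in both duplicate runs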;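 also: steady state current during a 2 s step from -80 to +40 mV; negative values mean current inhibition and positive values mean potentiation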
KCNQ2 spec = rat KCNQ2 inhibition in KCNQ1 inhibitor specificity screen | shares compounds with KCNQ1 block | KCNQ2 cells, FluxOR thallium flux fluorescence | inhibition, % at 10 µM | 71% of 1,600 active | AID 651746;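 active = mean percent inhibition of the KCNQ2 thallium signal more than 5 SD above the buffer-only control wells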;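 also: KCNQ2 expressed in CHO cells; 0% = buffer control wells and 100% = XE-991 inhibitor control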
KCNQ1-KCNE1 inh = selectivity of KCNQ1 inhibitors: inhibition of human KCNQ1/KCNE1 channel | 77% of 1,600 active | KCNQ1/KCNE1 cells, FluxOR thallium flux fluorescence | inhibition, % at 10 µM | shares compounds with KCNQ1 block;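 active = mean percent inhibition of duplicate wells above the buffer-only control mean plus 3 SD of those controls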;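 also: 0% = buffer only wells and 100% = XE-991 inhibitor control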
KCNK9 block conf = human KCNK9 inhibitor confirmation. shares compounds with KCNK9 block. inhibition, % at 10 µM. 43% of 4,900 active. HEK293 KCNK9 cells, FluxOR thallium flux fluorescence;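 active = thallium signal inhibited by more than 5 SD of the compound-free buffer control wells, on both duplicate plates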;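 also: 0% = assay buffer control wells without compound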
Kir2-1 spec = mouse Kir2.1 off-target activity of KCNK9 modulators. Kir2.1 cells, FluxOR thallium flux fluorescence. inhibition, % at 10 µM. 4% of 4,900 active. shares compounds with KCNK9 block;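 active = thallium signal drop more than 5 SD beyond the mean of the no-compound control wells, seen in both duplicate plates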;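 also: signal is fluorescence rise after thallium addition divided by baseline fluorescence; plate controls were assay buffer only for no effect and full block by chlorpromazine control for full effect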
KCNK9 uninduced = non-induced cell nonspecific activity of KCNK9 modulators; shares compounds with KCNK9 block; inhibition, % at 10 µM; 40% of 4,900 active; non-induced KCNK9-HEK293, FluxOR thallium flux; AID 492997;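 active = thallium signal drop beyond 5 SD of the untreated control mean, on both duplicate plates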;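 also: plate controls were buffer only IC0 wells for no effect and SID17386958 at its maximal inhibitory level for full effect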
KCNK3 inh conf = confirmation of human KCNK3 two-pore domain potassium channel inhibitors; shares compounds with KCNK3 block; CHO-KCNK3 thallium flux, FluxOR fluorescence; 0% buffer, 100% carvedilol maximal block; ratio percent of control, % at 10 µM; 99% of 2,400 active;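 active = ratio percent of control, averaged over triplicates, above buffer control mean plus 5 SD, cut at about 64% in these data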;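 also: ratio is the fluorescence rise from min to max over baseline after thallium stimulus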
KCNK3 noninduced = KCNK3 inhibitor counter-screen hit in non-induced cells | shares compounds with KCNK3 block | non-induced KCNK3 parental cells, FluxOR thallium flux; active compounds read low | thallium flux ratio (lower = more inhibition) at 10 µM | 40% of 2,400 active | AID 651747;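 active = thallium flux ratio, averaged over three wells, more than 5 SD below the buffer control mean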;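 also: host cells are CHO cells without KCNK3 induction; ratio is peak minus trough fluorescence over baseline then normalized to buffer controls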
An asterisk follows results filed as active.

FC(F)(F)c1ccccc1CN1CCCC(N2CCN(c3ccccc3)CC2)C1 (stereo not given) was read as KCNQ1 pot inactive, KCNK9 block inactive, KCNQ1 block inactive, hERG rescue -4, KCNK3 block inactive, Kir21 block -0.11, KCNK9 block conf inactive, Kir2-1 spec inactive and KCNK9 uninduced inactive.
For O=C(CCN1C(=O)/C(=C\c2ccccc2Cl)SC1=S)Nc1cccnc1 the results were KCNQ1 pot inactive, KCNK9 block inactive, KCNQ1 block inactive, hERG rescue -27, KCNK3 block inactive and Kir21 block 2.7.
`O=C(NC1CCS(=O)(=O)C1)c1ccc(S(=O)(=O)N2CCCCC2)cc1` (stereo not given) gave KCNQ1 pot inactive, KCNK9 block inactive, KCNQ1 block inactive, hERG rescue -3, KCNK3 block inactive and Kir21 block 0.01.
`c1ccc(-c2cc(-c3nc4ccccc4[nH]3)c3ccccc3n2)cc1` gave KCNQ1 pot inactive, KCNK9 block -7.6*, KCNQ1 block 8*, hERG rescue -38, KCNK3 block -10*, Kir21 block -0.14, KCNQ1 inh valid 149*, CHO Tl flux 0.25*, KCNQ2 spec 122%*, KCNQ1-KCNE1 inh active, KCNK3 inh conf 143* and KCNK3 noninduced 0.13*.
`O=C(Nc1cccnc1)c1cc(-c2ccc(Br)cc2)nc2ccccc12` gave KCNQ1 pot inactive, KCNK9 block -9.7*, KCNQ1 block 8*, hERG rescue -18, KCNK3 block -15*, Kir21 block -0.16, KCNQ1 inh valid 142*, CHO Tl flux 0.25*, KCNQ2 spec 139%*, KCNQ1-KCNE1 inh active, KCNK9 block conf 33%*, Kir2-1 spec inactive, KCNK9 uninduced inactive, KCNK3 inh conf 143* and KCNK3 noninduced inactive.
`COc1ccccc1C(=O)Nc1nnc(S(=O)(=O)N(C)Cc2ccccc2)s1` gave KCNQ1 pot inactive, KCNK9 block inactive, KCNQ1 block 17*, hERG rescue -16, KCNK3 block -12*, Kir21 block 1.6, KCNQ1 inh valid 140*, CHO Tl flux 0.37*, KCNQ2 spec 122%*, KCNQ1-KCNE1 inh active, KCNK3 inh conf 115* and KCNK3 noninduced 0.1*.
For CCc1ccc(CN(C)CC(=O)Nc2ccc(S(=O)(=O)N3CCOCC3)cc2)cc1 the results were KCNK3 block inactive.
CCc1nc(N2CCN(Cc3ccc4c(c3)OCO4)CC2)c2oc3ccccc3c2n1 was read as KCNQ1 pot inactive, KCNK9 block inactive, KCNQ1 block 9*, hERG rescue -17, KCNK3 block -9*, Kir21 block -0.69, KCNQ1 inh valid 128*, CHO Tl flux 0.41, KCNQ1 ephys val inactive, KCNQ2 spec 105%*, KCNQ1-KCNE1 inh 179%*, KCNK3 inh conf 109* and KCNK3 noninduced 0.14*.
CCCn1c(N)c(C(=O)CSc2nnc(Cc3cccs3)n2C2CC2)c(=O)n(C)c1=O was read as KCNK3 block inactive.
For S=c1[nH]nc(-c2cccs2)n1/N=C/c1cn(-c2ccccc2)nc1-c1ccccc1 the results were KCNQ1 pot inactive, KCNK9 block inactive, KCNQ1 block inactive, hERG rescue -4, KCNK3 block inactive, Kir21 block 1.2, KCNK9 block conf inactive, Kir2-1 spec inactive and KCNK9 uninduced inactive.
Screening CC1C(=O)N(Cc2ccccc2F)c2ccccc2N1C(=O)c1c(F)cccc1F (stereo not given) returned KCNQ1 pot inactive, KCNK9 block -7.7*, KCNQ1 block 15*, hERG rescue -19, KCNK3 block -9*, Kir21 block 0.01, KCNQ1 inh valid 58*, CHO Tl flux 0.44, KCNQ2 spec 78%*, KCNQ1-KCNE1 inh 50%*, KCNK3 inh conf 87* and KCNK3 noninduced inactive.
O=[N+]([O-])c1ccccc1/C=C/CN1CCN(Cc2ccc3c(c2)OCO3)CC1 was read as KCNQ1 pot inactive, KCNK9 block inactive, KCNQ1 block inactive, hERG rescue -7, KCNK3 block inactive, Kir21 block 1.6, KCNK9 block conf inactive, Kir2-1 spec inactive and KCNK9 uninduced inactive.
COc1cccc(CC2(CO)CCCN(Cc3sc(N4CCCC4)nc3Cl)C2)c1 (stereo not given) was read as KCNQ1 pot inactive, KCNK9 block inactive, KCNQ1 block inactive, hERG rescue -13, KCNK3 block inactive, Kir21 block -1.3, KCNK9 block conf inactive, Kir2-1 spec inactive and KCNK9 uninduced inactive.
`Cc1ccc2c(CN(C)Cc3ccc(OC(F)F)cc3)cc(=O)oc2c1C` gave KCNQ1 pot inactive, KCNK9 block inactive, KCNQ1 block 11*, hERG rescue -21, KCNK3 block -10*, Kir21 block 0.56, KCNQ1 inh valid 128*, CHO Tl flux 0.47, KCNQ1 ephys val inactive, KCNQ2 spec 101%*, KCNQ1-KCNE1 inh 135%*, KCNK3 inh conf 126* and KCNK3 noninduced 0.15*.
